Screens from PubChem BioAssay.
Runt-SMMHC FRET – Runt domain-CBFb-SMMHC interaction inhibition | Q01196+Q13951 | inhibition, % at 20 µM | 220,000 tested, 0.74% active | Cerulean-Runt/Venus-CBFb-SMMHC FRET ratio 530/480, 1 h;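 active = mean inhibition across duplicate retests at 20 µM reaching about 50%, limit read from the data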;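 note: 0% = DMSO wells and 100% = wells with excess untagged CBFb-SMMHC; inhibitors lower the FRET ratio by blocking Runt binding to CBFb-SMMHC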
Target sequence (Q01196 whole entry, looked up, the tested form may be a part): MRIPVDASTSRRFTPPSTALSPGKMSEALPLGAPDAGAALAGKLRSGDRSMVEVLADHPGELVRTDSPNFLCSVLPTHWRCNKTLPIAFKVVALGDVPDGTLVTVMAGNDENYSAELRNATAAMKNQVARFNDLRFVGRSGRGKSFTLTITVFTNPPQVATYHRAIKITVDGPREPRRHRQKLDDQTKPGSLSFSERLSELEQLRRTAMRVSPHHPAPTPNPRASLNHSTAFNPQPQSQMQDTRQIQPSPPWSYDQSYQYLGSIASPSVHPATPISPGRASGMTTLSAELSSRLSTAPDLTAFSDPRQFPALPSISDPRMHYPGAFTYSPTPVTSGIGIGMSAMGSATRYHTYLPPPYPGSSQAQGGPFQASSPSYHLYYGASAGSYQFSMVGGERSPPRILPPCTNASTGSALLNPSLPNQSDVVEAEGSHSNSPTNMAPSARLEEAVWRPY
Target sequence (Q13951 whole entry, looked up, the tested form may be a part): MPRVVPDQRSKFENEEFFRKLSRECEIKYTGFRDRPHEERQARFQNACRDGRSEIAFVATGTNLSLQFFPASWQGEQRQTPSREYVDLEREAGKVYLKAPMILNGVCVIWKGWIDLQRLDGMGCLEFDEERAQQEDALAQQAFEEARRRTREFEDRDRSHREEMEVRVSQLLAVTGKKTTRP
RanGTP-Imp inh – inhibitors of RanGTP-importin-beta interaction, primary screen, biochemical, FRET, CFP-Ran, YFP-importin-beta, homogeneous; AID 2216; cell-free CFP-Ran/YFP-importin-beta FRET ratio; inhibition, % (test concentration not listed); 300,000 tested, 1.1% active;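 active = more than half of the replicate wells show a fall in the fluorescence ratio signal beyond about 16%, limit read from the data, passing the limit was not always enough; inconclusive = exactly half of the replicate wells pass the set limit; inactive = fewer than half of replicates pass the limit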;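 note: 0% = DMSO wells and 100% = Ran loaded with GDP instead of GTP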
Runt-CBFb FRET – inhibitors of human RUNX1 Runt domain binding to CBFb. Q01196+Q13951. Cerulean-Runt/Venus-CBFb FRET ratio 530/480, 1 h. inhibition, % at 20 µM. 220,000 tested, 0.46% active. AID 1496;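 active = inhibition over about 50% at 20 µM in the single-dose screen, limit read from the data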;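 note: 0% = DMSO wells and 100% = excess unlabeled CBFb competitor control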
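Assay system: Cerulean-Runt domain fusion protein, energy donor; Signal: fluorescence energy transfer, 422 nm excitation, 530/480 nm emission; Timing: 1 h compound exposure, room temperature; Control set: unlabeled CBFb; Medium: Tris buffer pH 7.5 with salts and BSA; Compound: single test concentration of 20 µM, 1% DMSO final; Probe or stimulus: Venus-CBFb 100 nM.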
FAS-TE inh – FAS thioesterase (human) inhibition. 360,000 tested, 0.67% active. P49327. recombinant FAS-TE, OMFH fluorogenic substrate, fluorescence endpoint. inhibition, % at 15 µM;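 active = compounds whose normalised, plate-corrected inhibition of enzyme fluorescence in the single-dose primary screen is 50% or more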;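 note: 0% = DMSO with enzyme and 100% = substrate without enzyme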
m-calpain inh – blocks pig calpain II enzyme activity. AID 1236. purified calpain II, fluorogenic peptide substrate, 30 min. inhibition, % at 16 µM. 220,000 tested, 0.37% active;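 active = inhibition above about 50%, limit read from the data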
The depositor's hits bear a star. Hits are enriched below; roughly 2.1% of the tested compounds scored in any of these assays.

What do the screens show for `N=c1c(S(=O)(=O)c2ccc(Br)cc2)cc2c(=O)n3ccccc3nc2n1C1CCCC1`?
RanGTP-Imp inh: 69*; FAS-TE inh: 24

What do the screens show for `Nc1ccc2c(c1)N=[N+]([O-])c1cc(N)ccc1C2`?
Runt-SMMHC FRET: -3; RanGTP-Imp inh: 32*; Runt-CBFb FRET: 1; FAS-TE inh: -5; m-calpain inh: 7

What do the screens show for `c1cnc2nc(-c3ccc4c(c3)OCO4)cn2c1`?
Runt-SMMHC FRET: 1; RanGTP-Imp inh: 4; Runt-CBFb FRET: -1; FAS-TE inh: -3; m-calpain inh: -273

What do the screens show for `CC(C)CC(OC(=O)c1nsc(Cl)c1Cl)C(=O)NC1CCCC1` (centres undefined)?
RanGTP-Imp inh: -2; FAS-TE inh: 4

How did O=C(CN1C(=O)c2cccnc2Oc2ccc(Cl)cc21)NC1CCCCC1 do in these assays?
RanGTP-Imp inh: -2; FAS-TE inh: 23

Results for CCCn1c(=N)c(C(=O)NC2CCCC2)cc2c(=O)n3cccc(C)c3nc21 ?
Runt-SMMHC FRET: 83*; RanGTP-Imp inh: 198*; Runt-CBFb FRET: 5; FAS-TE inh: -22; m-calpain inh: inactive

How did Cc1ccccc1Nc1scc(-c2ccc(Cl)cc2)[n+]1-c1ccccc1C do in these assays?
Runt-SMMHC FRET: 0; RanGTP-Imp inh: 0; Runt-CBFb FRET: -1; FAS-TE inh: 38; m-calpain inh: 50*

What do the screens show for `O=C(NC1CC2CCCC(C1)N2C(=O)Nc1cccc(F)c1)C1CC1` (centres undefined)?
RanGTP-Imp inh: 1; FAS-TE inh: -7

Results for CC(=O)N1CCc2c(sc(NC(=O)C3COc4ccccc4O3)c2C(N)=O)C1 (centres undefined) ?
RanGTP-Imp inh: 5; FAS-TE inh: 0

What do the screens show for `O=C(CNc1cccc(C(F)(F)F)c1)Nc1cccc(S(=O)(=O)N2CCCC2)c1`?
FAS-TE inh: 21

Results for O=C1CCC(c2ccccc2)N1C(=O)c1cccnc1 (centres undefined) ?
Runt-SMMHC FRET: 0; RanGTP-Imp inh: 34*; Runt-CBFb FRET: -2; FAS-TE inh: -8; m-calpain inh: -11

What do the screens show for `CCN(CCO)c1cc(Cl)nc(SC)n1`?
Runt-SMMHC FRET: -5; RanGTP-Imp inh: 69*; Runt-CBFb FRET: -1; FAS-TE inh: -9; m-calpain inh: 13

What do the screens show for `CC(=O)Oc1ccc2c(c1)O/C(=C\c1ccncc1)C2=O`?
Runt-SMMHC FRET: -134; RanGTP-Imp inh: -203; Runt-CBFb FRET: -338; FAS-TE inh: -8; m-calpain inh: 2

Results for O=C(CSc1cn[nH]n1)Nc1ccc(Cl)cc1Cl ?
RanGTP-Imp inh: 3; FAS-TE inh: -20

Results for COCCNC(=O)/C(C#N)=C/c1c(N2CCN(c3ccccc3)CC2)nc2ccccn2c1=O ?
RanGTP-Imp inh: 5; FAS-TE inh: -1

How did O=C(NCc1cccnc1)C1CCC(CNS(=O)(=O)c2ccc(Cl)cc2)CC1 (centres undefined) do in these assays?
Runt-SMMHC FRET: 0; RanGTP-Imp inh: 9; Runt-CBFb FRET: -1; FAS-TE inh: -3; m-calpain inh: 55*

What do the screens show for `COc1cc(OC)cc(C(=O)Oc2c(CN3CCOCC3)cc(Cl)c3cccnc23)c1`?
Runt-SMMHC FRET: 1; RanGTP-Imp inh: inconclusive; Runt-CBFb FRET: -2; FAS-TE inh: 6; m-calpain inh: 4

What do the screens show for `COc1cccc(CN2CCNC(=O)C2CC(=O)NCCN2CCCCC2=O)c1` (centres undefined)?
RanGTP-Imp inh: -4; FAS-TE inh: -4

What do the screens show for `CN=Cc1sc2ccccc2c1O`?
Runt-SMMHC FRET: 54; RanGTP-Imp inh: 13; Runt-CBFb FRET: 28; FAS-TE inh: -6; m-calpain inh: 11

What do the screens show for `CN(C(=O)CN1C(=O)c2cccc(N)c2C1=O)C1CCCCC1`?
FAS-TE inh: -1

What do the screens show for `CCCCCCCCCCn1c2c(c(=N)c3c1CCC3)CCC2`?
Runt-SMMHC FRET: 1; RanGTP-Imp inh: 0; Runt-CBFb FRET: -2; FAS-TE inh: -6; m-calpain inh: 54*

Results for CCCCNC(=O)c1cc2c(=O)n3cccc(C)c3nc2n(Cc2ccncc2)c1=N ?
Runt-SMMHC FRET: 70*; RanGTP-Imp inh: 188*; Runt-CBFb FRET: 20; FAS-TE inh: -2; m-calpain inh: inactive

Results for O=C(NCc1ccco1)c1cc2nc(-c3cccs3)cc(C(F)(F)F)n2n1 ?
Runt-SMMHC FRET: 39; RanGTP-Imp inh: 20*; Runt-CBFb FRET: 24; FAS-TE inh: 11; m-calpain inh: -214

What do the screens show for `O=C(c1ccc(N2CCCC2=O)cc1)N1CCCCCC1`?
Runt-SMMHC FRET: 0; RanGTP-Imp inh: -1; Runt-CBFb FRET: 0; FAS-TE inh: -6; m-calpain inh: 84*

How did CCOc1ccc(C2C(C#N)=C(N)Oc3cc(O)ccc32)cc1OCC (centres undefined) do in these assays?
RanGTP-Imp inh: 51*; FAS-TE inh: -2

Results for Cc1ccc2nc(NCCCN3CCOCC3)c(C=NCCCN3CCOCC3)c(=O)n2c1 ?
Runt-SMMHC FRET: 66*; RanGTP-Imp inh: 39*; Runt-CBFb FRET: 76*; FAS-TE inh: -4; m-calpain inh: -34

Results for CCOC(=O)c1c2ccc(OCC(=O)N/N=C/c3ccc(C)cc3)cc2n2ccccc12 ?
Runt-SMMHC FRET: 78; RanGTP-Imp inh: 29*; Runt-CBFb FRET: -4; FAS-TE inh: -2; m-calpain inh: -261

Results for CCCCc1cc(=O)oc2c(CN3CCCC3)c(O)ccc12 ?
Runt-SMMHC FRET: 95*; RanGTP-Imp inh: 8; Runt-CBFb FRET: 34; FAS-TE inh: -8

Results for Cc1cccc(S(=O)(=O)C(C#N)c2nc3ccccc3nc2N2CCCC2)c1 (centres undefined) ?
Runt-SMMHC FRET: -32; RanGTP-Imp inh: 1; Runt-CBFb FRET: -14; FAS-TE inh: -13; m-calpain inh: -378

Results for O=C(Oc1ccc(/C=N/Nc2ccccc2)cc1)c1ccccc1 ?
Runt-SMMHC FRET: -8; RanGTP-Imp inh: 2; Runt-CBFb FRET: -1; FAS-TE inh: 5; m-calpain inh: 3

How did CS(=O)(=O)n1nc(-c2ccc(Cl)cc2)nc1N do in these assays?
Runt-SMMHC FRET: -2; RanGTP-Imp inh: -3; Runt-CBFb FRET: 2; FAS-TE inh: -2; m-calpain inh: 19

How did CCn1c(=N)c(C(=O)NC)cc2c(=O)n3cccc(C)c3nc21 do in these assays?
Runt-SMMHC FRET: 58*; Runt-CBFb FRET: 19; FAS-TE inh: -12; m-calpain inh: -361
